Experimental data of several laboratories.
Lines come from different studies, so protocols differ.
Target: Platelet-derived growth factor receptor beta (PDGFRB, Homo sapiens, UniProt P09619)

SMILES	assay	conditions	measurement	result
Cc1ccc(NC(=O)c2ccc(CN3CCN(C)CC3)cc2)cc1Nc1nccc(-c2cccnc2)n1	enzyme activity, inhibitor	0.5 µM	activity vs control	39.1%
O=C(Nc1ccc(Oc2ccc(F)cc2)cc1)N1CCc2ncccc2[C@H]1c1ccc(F)cc1	cell-free assay, competition with immobilised ligand	1 µM	remaining binding	100%
Cc1ccc(C(=O)NCc2ccsc2)cc1C#Cc1cn(C(C)C)c2ncnc(N)c12	enzyme activity, inhibitor	1 µM	activity vs control	20%
Nc1ncnc2occ(-c3ccc(NC(=O)Nc4cc(C(F)(F)F)ccc4F)cc3)c12	enzyme activity, inhibitor	20 µM	remaining activity	0%
CCN(CC)c1ccc(C2=NNC(=O)CC2C)cc1[N+](=O)[O-] (stereo not shown)	enzyme activity, inhibitor	10 µM	remaining activity	6%
O=C1Nc2ccc(Cl)cc2C1=Cc1cc(Cl)c(O)c(Cl)c1	cell-free assay	0.5 µM	remaining signal	76.9%
CC/C(=N\NC(=O)NCc1cccc(O)c1)c1ccc(O)c(C)c1O	enzyme activity, inhibitor	0.1 µM	inhibition	4.5%
CCCOc1ccc([C@H]2[C@H](C(=O)O)[C@@H](c3ccc4c(c3)OCO4)CN2CC(=O)Nc2c(CC)cccc2CC)cc1	cell-free assay, competition with immobilised ligand	1 µM	remaining binding	100%
O=C1c2ccccc2-c2n[nH]c3cccc1c23	enzyme activity, inhibitor	0.5 µM	activity vs control	85.1%
COc1cc(Cl)c(C(=O)N[C@@H](CN[C@H]2CC[C@@H](N)CC2)Cc2ccc(C#N)cc2)cc1-c1ccc(CN[C@H](C)c2ccc(C)cc2)o1	enzyme activity, inhibitor	1 µM	remaining activity	95%
C=CC(=O)Nc1cc(Nc2nccc(Nc3cc(Cl)c(F)cc3C(C)(C)O)n2)c(OC)cc1N1CC[C@@H](N(C)C)C1	enzyme activity, inhibitor	1 µM	inhibition	-2%
O=c1nc(-c2ccccn2)sc2ccccc12	cell-free assay, competition with immobilised ligand	1 µM	remaining binding	83%
O=C(Nc1cnn(-c2csc(C(=O)NC3COC3)c2)c1)Nc1ccccc1Cl	enzyme activity, inhibitor	5 µM	remaining activity	107%
COc1cccc(CNC(=O)c2nc3scc(COCc4ccc(C(=O)O)cc4)c3c(=O)[nH]2)c1	cell-free assay, competition with immobilised ligand	1 µM	remaining binding	99%
Oc1cccc(-c2nc(N3CCOCC3)c3oc4ncccc4c3n2)c1	cell-free assay	0.5 µM	remaining signal	99.2%
O=C(Nc1cccnn1)N1CCC(=Cc2cccc(Oc3ccc(C(F)(F)F)cn3)c2)CC1	cell-free assay, competition with immobilised ligand	1 µM	remaining binding	97%
O=C(CSc1nc2nccnc2c(=O)n1CCc1ccccc1)Nc1nccs1	enzyme activity, inhibitor	10 µM	inhibition	2%
Oc1ccc(-c2nc(-c3ccncc3)c(-c3ccc(F)cc3)[nH]2)cc1	cell-free assay	0.5 µM	remaining signal	104%
O=C(Nc1cccnn1)N1CC(C/C=C/c2cncc(Oc3ccc(C(F)(F)F)cn3)n2)C1	cell-free assay, competition with immobilised ligand	1 µM	remaining binding	81%
